# Experimental data reported in ChEMBL document CHEMBL1629663, “Postantibiotic effects of telavancin against 16 gram-positive organisms” (Antimicrob Agents Chemother, 2009).
# Legend:
# Assay type in all cases: functional
# [1] = tested on: Staphylococcus aureus; assay: Antimicrobial activity against vancomycin-intermediate-, methicillin-resistant Staphylococcus aureus 555 by microdilution method
# [2] = tested on: Staphylococcus aureus; assay: Antimicrobial activity against vancomycin-susceptible-, methicillin-resistant Staphylococcus aureus ATCC 33591 assessed as time required to induce post antibiotic sub-MIC effect at 0.3 times MIC […] by plate counting method
# Method in brief: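 After 1 h preexposure to 10× MIC at 35°C and 1:1,000 dilution, cultures were split, and drug was re-added to final 0.2, 0.3 or 0.4× MIC, with a drug-free tube. Viable counts were taken every 2 h until McFarland 1 turbidity. Duration was derived from log10 CFU/ml versus time curves. Two experiments were run, each with a new inoculum.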
# [3] = tested on: Enterococcus faecalis; assay: Antimicrobial activity against Enterococcus faecalis ATCC 29212 assessed as time required to induce sub-MIC effect at 0.2 times MIC exposed for 2 hrs by plate counting method
# Method in brief: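 Unexposed Mueller-Hinton broth cultures (about 5 × 10^6 CFU/ml, 35°C) were handled as in the PA-SME set but without the 10× MIC pre-exposure. They were diluted 1:1,000, then given telavancin at final 0.2, 0.3 or 0.4× MIC, with a drug-free control. Viable counts were taken every 2 h until McFarland no. 1 turbidity. Effect duration comes from log10 CFU/ml-time plots; two separate experiments with new inocula.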
# [4] = tested on: Enterococcus faecalis; assay: Antimicrobial activity against Enterococcus faecalis HMC 571 by microdilution method
# [5] = tested on: Staphylococcus aureus; assay: Antimicrobial activity against vancomycin-intermediate-, methicillin-resistant Staphylococcus aureus 555 assessed as time required to induce post antibiotic sub-MIC effect at 0.3 times MIC […] by plate counting method
# Method in brief: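 PAE was first induced with 10× MIC for 1 h at 35°C (inoculum about 5 × 10^6 CFU/ml, Mueller-Hinton broth) and ended by 1:1,000 dilution. Cultures were then split and given 0.2, 0.3 or 0.4× MIC, with one tube left without drug. Viable counts were taken before exposure, after dilution, then every 2 h until McFarland no. 1 turbidity. Two separate experiments, each with a new inoculum.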
smiles,measurement,setting,value
CCCCCCCCCCNCCN[C@@]1(C)C[C@H](O[C@H]2[C@H](Oc3c4cc5cc3Oc3ccc(cc3Cl)[C@@H](O)[C@@H](NC(=O)[C@@H](CC(C)C)NC)C(=O)N[C@@H](CC(N)=O)C(=O)N[C@H]5C(=O)N[C@H]3C(=O)N[C@H](C(=O)N[C@H](C(=O)O)c5cc(O)c(CNCP(=O)(O)O)c(O)c5-c5cc3ccc5O)[C@H](O)c3ccc(c(Cl)c3)O4)O[C@H](CO)[C@@H](O)[C@@H]2O)O[C@@H](C)[C@H]1O [TELAVANCIN],MIC,[1],0.5 µg/mL
same,PAE,[2],> 10 h
same,PAE,[3],0.7 h
same,MIC,[4],0.25 µg/mL
same,PAE,[5],10.3 h
